Screens: PubChem BioAssay, The Scripps Research Institute Molecular Screening Center
Only some compounds are listed: those with a hit (about 2.6% of all), similar ones and a draw of the others.
PRMT1 FP inh – blocks human protein arginine methyltransferase 1. Q99873. recombinant PRMT1, activity-based probe fluorescence polarization. inhibition, % at 2.79 µM. 370,000 compounds, 1.3% hits. AID 652257;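 active means inhibition above about 21% made by adding two undisclosed values, limit read from the data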
HTRA1 inh – inhibitors of human serine peptidase HTRA1; 340,000 compounds, 0.5% hits; recombinant HTRA1, FP-rhodamine activity-based probe, fluorescence polarization; Q92743; inhibition, % at 5.96 µM; in the data active means inhibition above about 36%;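 further: 0% = enzyme with DMSO and 100% = wells lacking enzyme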
SIAE primary – inhibitors of human sialic acid acetylesterase SIAE. SIAE FP-Rh probe binding, fluorescence polarization. inhibition, % at 9.66 µM. 370,000 compounds, 0.69% hits;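 active means inhibition above a cutoff: mean of compounds within the control limits plus 3 SD of those, cut at about 17% in these data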;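 further: 0% = plate median of compound wells and 100% = probe without SIAE protein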
TCR CD3 inh – blocks the human TCR-CD3 interaction. 360,000 compounds, 0.37% hits. TAMRA-labeled TCR probe fluorescence, biochemical. inhibition, % at 9.4 µM; in the data active means inhibition above about 19%;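 further: recombinant mutant TCR 2C K166C tagged with TAMRA read by polarization; 0% = receptor in buffer alone and 100% = receptor with positive control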
ABHD4 inh – inhibitors of mouse ABHD4 | Q8VD66 | purified mABHD4, FP-Rh probe fluorescence polarization | inhibition, % at 8.92 µM | 370,000 compounds, 0.54% hits | AID 720543;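 active means inhibition exceeding the mean over every tested compound plus 3 SD, cut at about 30% in these data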;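 further: 0% = plate median of compound wells and 100% = S159A mutant with DMSO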
Target sequence (Q8VD66 whole entry, looked up): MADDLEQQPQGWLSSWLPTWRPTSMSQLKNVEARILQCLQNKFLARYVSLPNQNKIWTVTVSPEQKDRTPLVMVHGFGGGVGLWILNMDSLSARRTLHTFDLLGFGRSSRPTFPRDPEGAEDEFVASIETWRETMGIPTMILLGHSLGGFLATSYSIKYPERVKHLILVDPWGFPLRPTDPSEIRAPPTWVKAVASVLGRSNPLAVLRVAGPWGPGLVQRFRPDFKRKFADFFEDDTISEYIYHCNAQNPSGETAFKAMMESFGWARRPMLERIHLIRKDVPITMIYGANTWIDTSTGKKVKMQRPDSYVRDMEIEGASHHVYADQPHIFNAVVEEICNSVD
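Test system: mouse ABHD4 enzyme, wild type. Reagent: FP-Rh fluorescent activity-based probe, added after compound pre-incubation. Timing: pre-incubation 45 min, probe exposure 60 min, at 25 °C. Technique: FP readout, ex 525 nm / em 598 nm. Benchmarks: high control S159A mutant with DMSO, low control median of compound wells.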
An asterisk follows results filed as active; / = no result given; + = active, no number.

SMILES	PRMT1 FP inh	HTRA1 inh	SIAE primary	TCR CD3 inh	ABHD4 inh
Cc1cccc(C2C3=C(Nc4[nH]n(-c5ccccc5)c(=O)c42)c2ccccc2C3=O)c1 (stereo unspecified)	21*	32	20*	4	43*
O=C1c2ccccc2-c2c1cccc2C(=O)N1CCN(C(=O)c2ccco2)CC1	3	7	7	0	-2
CSC1=NSC2=NC(=O)/C(=C/c3coc4ccccc4c3=O)C(=N)N12	17	-22	-29	-9	-11
O=C1c2ccccc2C(=O)N1/N=C/c1ccc(O)c(O)c1O	/	44*	/	/	/
COc1ccc(OC(=O)COc2ccc(Cl)cc2)cc1	4	14	9	0	1
COc1cc(OC)cc(C(=O)NCC(=O)NCC(c2ccco2)N2CCCCC2)c1 (stereo unspecified)	-4	-7	-2	0	1
Cc1ccc(S(=O)(=O)N(C(=O)c2ccncc2)c2ccc(OC(=O)c3ccncc3)c3ccccc23)cc1	86*	-6	8	8	18
COc1cccc([C@@H](NC(=O)C(F)(F)F)[C@@H]2CCCC=C2c2ccccc2)c1	-6	/	3	3	-2
CC(=O)NC1C(=O)N(CCN2CCOCC2)c2ccc(C)cc21 (stereo unspecified)	/	1	/	/	/
CCOC(CCNC(=O)c1cn(CCOC)c(=O)c2c1c1ccccc1n2C)OCC	-4	-5	-3	5	-4
O=C(C=C1SCCS1)/C=C/c1ccco1	22*	-3	0	12	8
O=C(CN1CCN(Cc2ccc(F)cc2)CC1)NCc1ccccc1	0	7	-2	-9	4
NC(=O)c1ccccc1OCC(=O)Nc1ccc2c(c1)OCCO2	-1	0	-11	8	-7
CCOC(=O)C1CSCCS(=O)(=O)N1Cc1ccccc1C (stereo unspecified)	3	/	3	-6	3
COc1cccc(C2C(C(=O)Nc3ccccc3)=C(C)N=c3s/c(=C/c4ccc(OCC(=O)O)cc4)c(=O)n32)c1 (stereo unspecified)	30*	-25	-27	11	-56
Cc1ccc(NC(=O)Cn2nnc(C(=O)NCCc3ccccc3)c2N)c(C)c1	/	-7	/	/	/
CC1C(=O)CC2C3(C)CCC2(C(C)C(=O)O)C(=O)C13 (stereo unspecified)	3	/	-2	-1	4
O=C(C1=C(O)C(=O)N(CCc2ccccc2)C1c1cccnc1)c1ccco1 (stereo unspecified)	3	1	6	-2	2
Cc1nnc(NS(=O)(=O)c2ccc(N)cc2)s1	0	2	1	-10	-5
COc1ccccc1-n1c(=S)[nH]c2c(sc(=S)n2-c2ccccc2)c1=O	83*	-5	-3	1	-5
O=c1c(O)c(-c2ccc(O)cc2)oc2cc(O)cc(O)c12	-1	2	21*	-6	10
Cc1sc2nc(CSCC(=O)N(C)CC(=O)Nc3ccc(F)cc3)[nH]c(=O)c2c1C	23*	-5	7	6	3
Cn1cnc2c(cnn2-c2ccccc2)c1=O	1	-4	0	4	-3
Cc1ccc2c(cnn2C(=O)CCC(=O)N2CCCCC2)c1	-2	-2	0	5	-2
O=C(Nc1ccc2c(c1)Cc1ccccc1-2)NC1CCCCN(Cc2ccc(Cl)cc2)C1=O (stereo unspecified)	3	/	-3	/	-5
SMILES	PRMT1 FP inh	HTRA1 inh	SIAE primary	TCR CD3 inh	ABHD4 inh
Cc1[nH]c2ccccc2c1CC(=O)Nc1ccc(Nc2cccnc2)c(-c2ccc(F)c(F)c2)c1	2	/	17	4	27
O=C(O)CCc1ccc(-c2ccccc2)n1CC(=O)O	23*	-8	-3	-7	-2
CCOC(=O)C1CCN(C2CC(=O)N(c3cccc(Cl)c3)C2=O)CC1 (stereo unspecified)	22*	-3	-1	2	4
O=c1oc2c3c4c(cc2s1)CCCN4CCC3	75*	15	14	11	18
COc1ccccc1NC(CC(=O)c1ccccc1)C(=O)OCC(=O)c1ccc(C)cc1 (stereo unspecified)	16	-3	-1	-4	2
CC(C)c1nnc(NC(=O)c2cccs2)s1	25*	-5	2	-4	0
COC(=O)[C@@]1(Cc2ccc(F)cc2)[C@H]2c3cc(C(=O)N(C)C)n(Cc4ccc(C)o4)c3C[C@H]2CN1C(=O)c1ccccc1	22*	/	-2	13	0
O=C(Nc1ccc(Cl)c(Cl)c1)C1C2C=CC3(O2)C1C(=O)N(CCN1CCCCC1)C3C(=O)NC1CCCCC1 (stereo unspecified)	0	2	-12	-3	5
O=C(NC(=S)Nc1ccc(F)c([N+](=O)[O-])c1)c1ccccc1F	33*	-5	3	1	5
COc1ccc(CNC(=O)c2sc(=S)n(-c3ccccc3)c2N)cc1	21*	-1	2	-8	4
COc1ccc(NC(=O)c2cc([N+](=O)[O-])ccc2NC(=O)CNCc2ccccn2)c(OC)c1	25*	1	0	0	6
Cc1c(OCC(F)(F)F)ccnc1CS(=O)c1nc2ccccc2[nH]1 (stereo unspecified)	28*	5	6	6	15
Nc1nc(NCCO)nc(N2CCCCCC2)c1[N+](=O)[O-]	-2	-9	1	-7	-1
COC(=O)C1=C(C)N(C)C(=NCC2CC2)NC1c1ccccc1C(F)(F)F (stereo unspecified)	4	/	-2	-8	-9
COC(=O)c1ccc2nc(-c3ccco3)c(Cc3ccc(OC)cc3C)n2c1	22*	/	1	-6	-6
C[C@@H]1O[C@@H](Oc2c(-c3cc(O)c(O)c(O)c3)oc3cc(O)cc(O)c3c2=O)[C@H](O)[C@H](O)[C@H]1O	37*	-16	-12	3	10
COc1ccc2[nH]c3c(N4CCc5ccccc5C4)ncnc3c2c1	-3	-5	17	5	36*
COC(=O)c1cccc(Cn2c(Cl)c(/C=N/NC(=O)c3ccco3)sc2=O)c1	5	-10	-2	1	3
Cc1cc(NS(=O)(=O)c2ccc(NC(=O)CSc3nc4sc(C)c(C)c4c(=O)n3Cc3ccco3)cc2)nc(C)n1	24*	/	-22	/	-43
O=C(Nc1ccc(F)cc1)c1ccc2ncsc2c1	9	-13	-5	-1	2
CCOc1cc(CNc2ccc(N(C)C)cc2)cc(Br)c1OCC(=O)NC(C)(C)C	-1	0	-1	-5	-1
CCOC(=O)C1=C(C)N=c2s/c(=C\c3ccc(OCC(=O)O)cc3)c(=O)n2C1c1ccc(OC(C)C)cc1 (stereo unspecified)	30*	-38	-67	7	-73
CSC1=NSC2=NC(=O)/C(=C/c3coc4ccc(O)cc4c3=O)C(=N)N12	25*	17	-28	-10	-12
